What was measured:
[1] = target: T1, Beta-3 adrenergic receptor (Homo sapiens, UniProt P13945); test: Agonist activity at human adrenergic beta-3 receptor expressed in CHO cells assessed as cAMP production; format: functional, cell-based
Outline: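 cAMP accumulation measured in CHO cells expressing cloned human β3-AR. Potency given as EC50; intrinsic activity (IA) expressed as % of isoproterenol maximum. Compounds with EC50 < 100 nM and IA > 50% tested at least twice in functional assays.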
Target sequence in this assay (P13945 whole entry): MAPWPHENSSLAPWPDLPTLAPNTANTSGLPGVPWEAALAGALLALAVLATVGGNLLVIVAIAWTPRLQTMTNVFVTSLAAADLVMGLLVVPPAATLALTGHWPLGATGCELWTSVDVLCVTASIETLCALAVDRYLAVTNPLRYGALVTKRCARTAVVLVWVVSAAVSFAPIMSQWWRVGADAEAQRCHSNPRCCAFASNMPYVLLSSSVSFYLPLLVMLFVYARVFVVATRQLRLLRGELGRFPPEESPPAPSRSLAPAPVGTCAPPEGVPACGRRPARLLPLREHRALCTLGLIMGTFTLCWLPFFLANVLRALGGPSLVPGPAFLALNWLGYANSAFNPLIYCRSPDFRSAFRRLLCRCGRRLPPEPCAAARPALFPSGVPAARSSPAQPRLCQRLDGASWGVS

[2] = target: T1, Beta-3 adrenergic receptor; test: Intrinsic activity at human adrenergic beta-3 receptor expressed in CHO cells assessed as cAMP production relative to isoproterenol; format: functional, cell-based
Outline: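 Functional readout was cAMP levels in Chinese hamster ovary cells expressing the cloned human β3 receptor. Intrinsic activity is given as a percentage of the isoproterenol maximum. Compounds with EC50 < 100 nM and IA > 50% were tested at least twice.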
Target sequence in this assay (P13945 whole entry, looked up): as the sequence (P13945 whole entry) above

[3] = target: Beta-1 adrenergic receptor (Homo sapiens, UniProt P08588); test: Displacement of [125I]iodocyanopindolol from human adrenergic beta-1 receptor expressed in CHO cells; format: cell-based
Chain of Beta-1 adrenergic receptor (P08588 whole entry): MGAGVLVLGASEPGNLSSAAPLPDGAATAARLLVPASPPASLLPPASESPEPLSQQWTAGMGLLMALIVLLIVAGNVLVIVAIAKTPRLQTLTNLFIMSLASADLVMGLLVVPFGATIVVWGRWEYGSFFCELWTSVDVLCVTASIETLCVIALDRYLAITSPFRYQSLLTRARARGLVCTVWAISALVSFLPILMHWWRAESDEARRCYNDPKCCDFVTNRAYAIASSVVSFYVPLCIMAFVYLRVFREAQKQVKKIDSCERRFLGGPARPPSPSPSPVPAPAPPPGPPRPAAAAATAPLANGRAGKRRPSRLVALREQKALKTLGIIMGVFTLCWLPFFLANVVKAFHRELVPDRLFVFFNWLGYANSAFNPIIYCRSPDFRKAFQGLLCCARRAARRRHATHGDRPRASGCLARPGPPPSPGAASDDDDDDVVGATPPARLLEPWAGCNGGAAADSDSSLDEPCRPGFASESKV

[4] = target: Beta-2 adrenergic receptor (Homo sapiens, UniProt P07550); test: Displacement of [125I]iodocyanopindolol from human adrenergic beta-2 receptor expressed in CHO cells; format: cell-based
Chain of Beta-2 adrenergic receptor (P07550 whole entry): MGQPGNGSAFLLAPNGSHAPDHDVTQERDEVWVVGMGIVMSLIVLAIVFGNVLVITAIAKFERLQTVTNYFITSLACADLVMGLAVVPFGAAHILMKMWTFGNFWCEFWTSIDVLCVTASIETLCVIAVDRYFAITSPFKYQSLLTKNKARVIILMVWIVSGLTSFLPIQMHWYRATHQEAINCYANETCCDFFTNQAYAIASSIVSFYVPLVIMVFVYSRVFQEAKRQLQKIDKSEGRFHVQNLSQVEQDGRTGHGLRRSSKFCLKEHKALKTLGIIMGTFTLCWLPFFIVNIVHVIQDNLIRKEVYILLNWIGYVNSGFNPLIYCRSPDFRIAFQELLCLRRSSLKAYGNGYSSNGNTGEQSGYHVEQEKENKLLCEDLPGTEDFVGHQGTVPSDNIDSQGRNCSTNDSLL

Homo sapiens = organism: Homo sapiens; test: Selectivity for human adrenergic beta-3 receptor over human adrenergic beta-1 receptor
Outline: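 Selectivity came from radioligand binding on membranes of CHO cells expressing cloned human β1 or β3 receptors, using 125I-iodocyanopindolol. The β3 value is the high-affinity agonist-site KiH, taken from a two-site competition fit. The ratio is β1 Ki over β3 Ki.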

Rattus norvegicus [5] = test: Increase in oxygen consumption in rat at 10 mg/kg, po after 120 mins; format: functional
Outline: (§1)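 Rats dosed orally (0.3, 1, 3, 10 mg/kg). Baseline O2 consumption recorded every 10 min for 3 h, then dosing with compound or vehicle and 2 h further recording. Values excluded when ambulatory activity was >100 counts/10 min, along with the first five values of the run and the first value after dosing. Change taken over 0–120 min.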

[6] = Clearance in dog; format: ADME, organism-based, Canis lupus familiaris; conditions: in vivo
[7] = Oral bioavailability in dog; format: ADME, organism-based, Canis lupus familiaris; conditions: in vivo
[8] = Volume of distribution at steady state in rat; format: ADME, organism-based; conditions: in vivo, read-out: Vdss
Rattus norvegicus [9] = test: Increase in heart rate in rat at 10 mg/kg; format: functional
[10] = Oral bioavailability in rat; format: ADME, organism-based; conditions: in vivo
[11] = Half life in dog; format: ADME, organism-based, Canis lupus familiaris; conditions: in vivo
Outline: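 Half-life determined after IV dosing in dog.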

[12] = Volume of distribution at steady state in dog; format: ADME, organism-based, Canis lupus familiaris; conditions: in vivo, read-out: Vdss
[13] = Half life in rat; format: ADME, organism-based; conditions: in vivo
Outline: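 Half-life determined after IV dosing in rat.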

Rattus norvegicus [14] = organism: Rattus norvegicus; test: Increase in oxygen consumption in rat after 120 mins; format: functional; conditions: 2 h; outline: as §1
Rattus norvegicus [15] = test: Increase in oxygen consumption in rat at 3 mg/kg, po after 120 mins; format: functional; outline: as §1
Rattus norvegicus [16] = test: Increase in oxygen consumption in rat at 1.0 mg/kg, po after 120 mins; format: functional; outline: as §1
Rattus norvegicus [17] = test: Increase in oxygen consumption in rat at 0.3 mg/kg, po after 120 mins; format: functional; outline: as §1
[18] = Clearance in rat; format: ADME, organism-based; conditions: in vivo
[19] = Solubility in phosphate buffer at pH 6.5; format: physicochemical
Outline: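 Solubility measured in phosphate buffer at pH 6.5.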

[20] = target: Beta-3 adrenergic receptor (Rattus norvegicus) (UniProt P26255); test: Intrinsic activity at rat adrenergic beta-3 receptor assessed as cAMP production relative to isoproterenol; format: functional
Chain of Beta-3 adrenergic receptor (Rattus norvegicus) (P26255 whole entry): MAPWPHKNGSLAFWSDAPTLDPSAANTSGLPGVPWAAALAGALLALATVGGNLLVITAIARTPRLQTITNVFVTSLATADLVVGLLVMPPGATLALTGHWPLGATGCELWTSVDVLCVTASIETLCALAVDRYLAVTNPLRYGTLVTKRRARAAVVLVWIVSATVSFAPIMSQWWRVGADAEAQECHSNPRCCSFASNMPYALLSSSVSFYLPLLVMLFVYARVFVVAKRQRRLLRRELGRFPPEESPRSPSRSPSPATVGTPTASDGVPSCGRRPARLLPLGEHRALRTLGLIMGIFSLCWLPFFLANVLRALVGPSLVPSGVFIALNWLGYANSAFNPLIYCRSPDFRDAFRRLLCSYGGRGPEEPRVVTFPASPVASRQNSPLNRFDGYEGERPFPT

[21] = target: Beta-3 adrenergic receptor (Rattus norvegicus, UniProt P26255); test: Agonist activity at rat adrenergic beta-3 receptor assessed as cAMP production; format: functional
Chain of Beta-3 adrenergic receptor (Rattus norvegicus, UniProt P26255) (P26255 whole entry): as above

EC50 [1] [nM]	Intrinsic activity [2] [%]	Ki [3] [nM]	Compound	further results
57	133	400	CCc1nc(-c2ccc(OCCNC[C@H](O)c3cccnc3)cc2)co1	Ki [4]: 37 nM; Ratio Ki (Homo sapiens): 11
47	110	210	COCc1nc(-c2ccc(OCCNC[C@H](O)c3cccnc3)cc2)co1	
1360	55		Cc1nc(-c2ccc(CCNC[C@H](O)c3cccnc3)cc2)cs1	
37	111	400	Cc1nc(-c2ccc(OCCNC[C@H](O)c3cccnc3)cc2)co1	Ki [4]: 21 nM; Ratio Ki (Homo sapiens): 19
1190	106		O[C@@H](CNCCc1ccc(-c2csc(-c3cccnc3)n2)cc1)c1cccnc1	
57	135	360	CC(C)c1nc(-c2ccc(OCCNC[C@H](O)c3cccnc3)cc2)co1	Ki [4]: 49 nM; Ratio Ki (Homo sapiens): 7.4
2740	108		O[C@@H](CNCCc1ccc(-c2csc(-c3ccccc3)n2)cc1)c1cccnc1	
42	94	270	OCc1nc(-c2ccc(OCCNC[C@H](O)c3cccnc3)cc2)co1	Ki [4]: 30 nM; Ratio Ki (Homo sapiens): 8.6
	92		O=S(=O)(Nc1ccc(CCNC[C@H](O)c2cccnc2)cc1)c1ccc(-c2nc(-c3ccc(C(F)(F)F)cc3)cs2)cc1	
2250	80		CCc1nc(-c2ccc(CCNC[C@H](O)c3cccnc3)cc2)cs1	
200	98		O[C@@H](CNCCOc1ccc(-c2cnco2)cc1)c1cccnc1	
200	150	100	O[C@@H](CNCCOc1ccc(-c2csc(C(F)(F)F)n2)cc1)c1cccnc1	
230	121		Cc1nc(-c2ccc(CCNC[C@H](O)c3ccc(Cl)c(NS(C)(=O)=O)c3)cc2)cs1	
27	85	140	O[C@@H](CNCCOc1ccc(-c2cscn2)cc1)c1cccnc1	solubility [19]: > 10000 µg/mL; Ki [4]: 10 nM; Intrinsic activity [20]: 104%; EC50 [21]: 26 nM; Ratio Ki (Homo sapiens): 14.2; Activity (Rattus norvegicus [15]): 11%
170	106	100	Cc1nc(-c2ccc(OCCNC[C@H](O)c3cccnc3)cc2)cs1	Activity (Rattus norvegicus [5]): 32%; Ki [4]: 120 nM; Intrinsic activity [20]: 113%; EC50 [21]: 13 nM; Ratio Ki (Homo sapiens): 0.8; Activity (Rattus norvegicus [15]): 20%
309	80	170	Cc1ocnc1-c1ccc(OCCNC[C@H](O)c2cccnc2)cc1	
4490	94		O[C@@H](CNCCc1ccc(-c2csc(C(F)(F)F)n2)cc1)c1cccnc1	
490	70		CS(=O)(=O)Nc1cc([C@@H](O)CNCCc2ccc(-c3csc(-c4ccccc4)n3)cc2)ccc1Cl	
606	75	1550	Cc1nc(-c2ccc(OCCNC[C@H](O)c3cccnc3)cc2)c(C)o1	
520	24		O[C@@H](CNCCOc1ccc(-c2ncco2)cc1)c1cccnc1	
130	95		CCc1nc(-c2ccc(CCNC[C@H](O)c3ccc(Cl)c(NS(C)(=O)=O)c3)cc2)cs1	

Compound	EC50 [1] [nM]	Intrinsic activity [2] [%]	Ki [3] [nM]	further results
O[C@@H](CNCCOc1ccc(-c2coc(COCc3ccccc3)n2)cc1)c1cccnc1	220	137	50	
CCc1nc(-c2ccc(OCCNC[C@H](O)c3cccnc3)cc2)cs1	170	106	37	
O[C@@H](CNCCOc1ccc(-c2csc(-c3ccncc3)n2)cc1)c1cccnc1	65	106	97	
O[C@@H](CNCCOc1ccc(-c2csc(-c3ccccc3)n2)cc1)c1cccnc1	580	53	150	Ki [4]: 500 nM
O[C@@H](CNCCOc1ccc(-c2cocn2)cc1)c1cccnc1	20	94	200	Activity (Rattus norvegicus [5]): 42%; clearance [6]: 6 mL/min/kg; bioavailability [7]: 59%; Vd [8]: 0.89 L/kg; Activity (Rattus norvegicus [9]): 10%; bioavailability [10]: 66%; half-life [11]: 306 min; Ki [4]: 10 nM; Vd [12]: 2.8 L/kg; half-life [13]: 84 min; Ratio Ki (Homo sapiens): 20; ED20 (Rattus norvegicus [14]): 2 mg/kg; Activity (Rattus norvegicus [15]): 29%; Activity (Rattus norvegicus [16]): 11%; Activity (Rattus norvegicus [17]): 8%; clearance [18]: 13 mL/min/kg
O[C@@H](CNCCOc1ccc(-c2csc(C3CCCC3)n2)cc1)c1cccnc1	290	159	130	
O[C@@H](CNCCOc1ccc(-c2csc(-c3cccnc3)n2)cc1)c1cccnc1	120	121	120	

— ChEMBL document CHEMBL1139766, “Discovery of potent and orally bioavailable heterocycle-based beta3-adrenergic receptor agonists, potential therapeutics for the treatment of obesity” (Bioorg Med Chem Lett, 2007)
